Sampled rows, rich in hits. Any-hit rate of the full collection: about 3%.
UBC13 polyUb = UBC13 polyubiquitin chain formation inhibitors, primary screen, biochemical, TR-FRET, uHTS; Ubiquitin-conjugating enzyme E2 N (Homo sapiens), P61088; inhibition, % at 20 µM; 330,000 tested, 0.47% active; in the data active means inhibition above about 45%, passing the limit was not always enough
Target sequence (P61088 whole entry, looked up): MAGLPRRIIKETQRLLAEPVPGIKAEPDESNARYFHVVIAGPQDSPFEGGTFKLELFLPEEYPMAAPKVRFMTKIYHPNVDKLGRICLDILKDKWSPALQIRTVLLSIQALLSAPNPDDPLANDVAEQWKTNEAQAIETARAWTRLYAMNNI
SENP8 block-1 = human SENP8 protease inhibitors, primary screen, biochemical, fluorescence, Nedd8 protein substrate, uHTS; Sentrin-specific protease 8 (Homo sapiens), Q96LD8; recombinant SENP8; inhibition, % at 20 µM; 360,000 tested, 0.64% active; AID 602440, 2012; in the data active means inhibition mostly above about 40%, no sharp cut-off; inactive means mostly below about 27%
Target sequence (Q96LD8 whole entry, looked up): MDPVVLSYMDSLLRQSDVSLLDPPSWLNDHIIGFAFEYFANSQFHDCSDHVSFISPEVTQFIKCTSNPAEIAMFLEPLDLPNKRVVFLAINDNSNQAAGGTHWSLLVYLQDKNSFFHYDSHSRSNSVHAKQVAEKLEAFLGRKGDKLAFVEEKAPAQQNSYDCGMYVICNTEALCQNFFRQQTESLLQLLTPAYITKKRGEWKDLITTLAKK
SENP8 block-2 = SENP8 protease inhibitors, primary screen, biochemical, luminescence. Sentrin-specific protease 8 (Homo sapiens), Q96LD8. purified SENP8, Z-RLRGG-aminoluciferin cleavage. inhibition, % at 10 µM. 330,000 tested, 1.2% active; in the data active means inhibition above about 50%
SENP7 block = SENP7 protease inhibitors, primary screen, biochemical, luminescence, uHTS; 330,000 tested, 1.5% active; inhibition, % at 5 µM; recombinant SENP7, Z-RLRGG-aminoluciferin luminescence, 40 min; AID 434973, 2010; Sentrin-specific protease 7 (Homo sapiens), Q9BQF6;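 active means inhibition above about 50% at the single test dose, limit read from the data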;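 further: plate controls were DMSO with enzyme for no effect and no enzyme buffer wells for full effect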
SENP6 inh = SENP6 protease inhibitors, primary screen, biochemical, luminescence, uHTS; inhibition, % at 10 µM; Recombinant SENP6 catalytic domain, aminoluciferin luminescence; Sentrin-specific protease 6 (Homo sapiens), Q9GZR1; 330,000 tested, 1.8% active;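 active means inhibition above about 50% at the single tested dose, limit read from the data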;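 further: plate controls were DMSO wells with enzyme for no effect and DMSO wells lacking enzyme for full effect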
Apaf1 inhib = inhibitors of human Apaf-1 apoptosome, primary screen, biochemical, DEVD-Rh110 fluorescence, uHTS; Apoptotic protease-activating factor 1 (Homo sapiens), O14727; reconstituted apoptosome caspase-3 activity; inhibition, % at 20 µM; 330,000 tested, 0.71% active; AID 489030, 2010; active means inhibition of at least 40% at 20 µM;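 further: plate controls were DMSO wells for no effect and DEVD-CHO caspase inhibitor wells for full effect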
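System – cell-free apoptosome with Apaf-1, procaspase-3 and caspase-9 · Buffer or medium – pH 7.5 Hepes buffer with CHAPS, BSA, DTT · Also added – cytochrome c with DEVD-Rh110 · Times – 30 min compound preincubation, 50 min activation, room temperature · Technique – Rh110 fluorescence intensity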
SENP8 conf = SENP8 protease inhibitors, retest, confirmation, biochemical, luminescence, single concentration; shares compounds with SENP7 block; Recombinant SENP8, Z-RLRGG-aminoluciferin luminescence, 60 min; inhibition, % at 12.5 µM; 6,200 tested, 40% active; AID 488912, 2010;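 active means mean inhibition across replicates above about 50%, limit read from the data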
SENP6 conf = SENP6 protease inhibitors, confirmation, biochemical, luminescence, single concentration | recombinant SENP6, Z-RLRGG-aminoluciferin luminescence | AID 488915, 2010 | inhibition, % at 12.5 µM | shares compounds with SENP7 block | 6,200 tested, 58% active
SENP7 confirm = SENP7 protease inhibitors, retest, confirmation, biochemical, luminescence, single concentration; AID 488917, 2010; shares compounds with SENP7 block; 6,200 tested, 69% active; recombinant SENP7, Z-RLRGG-aminoluciferin luminescence, 40 min; inhibition, % at 12.5 µM
Casp3 SENP sel = caspase-3 protease inhibitors, confirmation, selectivity assay for SENP inhibitor project, biochemical, single concentration. shares compounds with SENP7 block. purified caspase-3, Z-DEVD-aminoluciferin luminescence, 60 min. inhibition, % at 12.5 µM. 6,200 tested, 60% active. AID 488918, 2010;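 active means mean inhibition above about 50%, limit read from the data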;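 further: plate controls were enzyme with DMSO for no effect and wells without caspase-3 for full effect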
Target sequence (P42574 28-227 limits assumed): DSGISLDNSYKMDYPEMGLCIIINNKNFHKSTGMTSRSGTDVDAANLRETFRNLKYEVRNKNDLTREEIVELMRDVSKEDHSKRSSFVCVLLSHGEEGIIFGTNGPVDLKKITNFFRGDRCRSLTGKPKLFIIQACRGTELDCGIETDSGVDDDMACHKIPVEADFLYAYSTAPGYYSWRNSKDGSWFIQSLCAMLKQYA
SENP luc ctr = interferes with luciferase luminescence in SENP counter-screen; AID 488919; 6,200 tested, 39% active; shares compounds with SENP7 block; inhibition, % at 12.5 µM; Pre-incubated SENP8/Z-RLRGG-aminoluciferin, luciferase luminescence interference;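 active means mean inhibition above about 50% when retested at one dose, limit read from the data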;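 further: plate controls were DMSO wells with completed reaction for no effect and substrate without enzyme for full effect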
The depositor's hits bear a star; i = inactive; . = not tested or not shown.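 How the source made its calls, unless noted: active means mean inhibition above about 50% in the one-dose retest (limit read from the data); inactive means the rest.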

SMILES	UBC13 polyUb	SENP8 block-1	SENP8 block-2	SENP7 block	SENP6 inh	Apaf1 inhib	SENP8 conf	SENP6 conf	SENP7 confirm	Casp3 SENP sel	SENP luc ctr
O=c1c2ccccc2nc2sc3ccccc3n12	6	-74	74*	87*	79*	-1	58*	56*	70*	72*	31
Cc1nc(SCCC(=O)O)c2cc(-c3ccccc3)sc2n1	-14	-83	71*	60*	72*	4	46	76*	14	82*	48
Cc1c(C(=O)Nc2cccc([N+](=O)[O-])c2)cnn1-c1ccccc1	3	12	34	56*	67*	11	51*	48	81*	49	58*
Cc1nnc2sc(-c3cccc(F)c3)nn2c1=O	2	16	70*	1	47	-1	50*	63*	21	58*	-8
CCOc1ccc(-c2noc(-c3cccnc3)n2)cc1OC	7	26	-9	5	-9	24	.	.	.	.	.
c1ccc(Nc2ncnc3c2oc2ccccc23)cc1	16	-383	14	36	52*	2	10	7	56*	37	14
Cc1nc2ccc(NC(=O)c3ccc(Cl)nc3)cc2s1	8	3	-5	1	92*	0	2	-5	-9	8	-5
Cn1c2ccccc2c(=O)c2cc(C#CC3(O)CCCCC3)ccc21	4	i	92*	97*	96*	24	46	57*	36	62*	78*
COC(=O)c1ccc(OCCOc2ccccc2)cc1	2	14	-13	16	22	8	.	.	.	.	.
O=C(Nc1cccnc1)c1ccc(-c2ccccc2)cc1	6	18	66*	82*	33	7	51*	70*	96*	75*	37
CCc1sc(C(=O)Nc2nc(C)cs2)cc1C	5	-44	68*	65*	85*	4	70*	69*	92*	69*	69*
c1ccc(C[C@H]2CN=C(Nc3ccccc3)N2CC2CCCCC2)cc1	17	6	-13	-3	4	28	.	.	.	.	.
COC(=O)NN=C1CCC(c2ccccc2)CC1 (stereo not given)	-2	4	0	4	-15	-13	.	.	.	.	.
COC(=O)C1=COC(OC2OC(CO)C(O)C(O)C2O)C2C(C)CC(=O)C12 (stereo not given)	.	1	.	.	.	.	.	.	.	.	.
COC(=O)c1[nH]c2cccc(Cl)c2c1NC(=O)CN1CCN(CCO)CC1	-7	-17	1	101*	13	-5	11	10	0	-4	-3
O=C(Nc1ccc(-c2nc3ccccc3[nH]2)cc1)c1ccco1	-1	-69	84*	86*	91*	1	87*	87*	96*	88*	65*
CCOc1ccc(C(=O)Nc2ccc3c(c2)OCCO3)cc1	9	8	71*	86*	84*	-6	-7	77*	95*	87*	69*
c1ccc(-c2ccc(-c3nc(-c4cccnc4)no3)cc2)cc1	7	-17	90*	99*	97*	1	70*	71*	80*	88*	35
C/C=C/c1cccc(-c2nc(C(=O)NC3CCCC3)cc3c2[C@@H](CCO)N(S(=O)C(C)(C)C)C3)c1 (stereo not given in full)	.	-20	.	.	.	.	.	.	.	.	.
COC(=O)c1cc2c(-c3ccccc3)cc3ccccn3c-2c1C(=O)OC	-62	-113	-12	-9	-3	14	.	.	.	.	.
O=C(c1cc(-c2ccc(Br)cc2)on1)N1CCCC1	-2	12	39	42	55*	6	4	7	33	39	9
COc1ccc(-c2csc(NC(=O)c3ccccc3Br)c2C(=O)O)cc1	1	5	30	6	53*	7	49	49	68*	48	62*
Cc1nc(C)c(-c2csc(NCc3ccco3)n2)s1	-1	-18	-1	4	7	8	.	.	.	.	.
CCc1nnc(NC(=O)c2cc3ccccc3oc2=O)s1	-11	6	0	5	-10	3	.	.	.	.	.
COc1cc(/C=C/c2nc3ccccc3s2)cc(OC)c1O	-22	-436	1	11	3	6	.	.	.	.	.
SMILES	UBC13 polyUb	SENP8 block-1	SENP8 block-2	SENP7 block	SENP6 inh	Apaf1 inhib	SENP8 conf	SENP6 conf	SENP7 confirm	Casp3 SENP sel	SENP luc ctr
COc1cc(/C=C/C(=O)c2ccccc2O)cc(OC)c1OC	5	10	-7	5	-9	0	.	.	.	.	.
Cc1cc(NC(=O)COC(=O)c2ccccc2Cl)no1	8	14	8	7	-4	-7	.	.	.	.	.
CCCN1CCN(CCCNC(=S)Nc2ccc3nc(N4CCN(CC)CC4)cc(C)c3c2)CC1	0	-327	-6	-9	89*	4	-7	-7	0	0	-10
CC(=NOC(=O)c1ccc(F)cc1)c1nccs1	.	11	.	.	.	.	.	.	.	.	.
COC(=O)c1ccc2c(c1)NC(=O)c1ccccc1S2	9	17	-3	0	13	6	.	.	.	.	.
O=C(N/N=C/c1cccnc1)c1[nH]ncc1Br	-3	-1	1	26	-9	10	.	.	.	.	.
CCN(CC)CCNc1ccc(CO)c2oc3ccccc3c(=O)c12	.	17	.	.	.	.	.	.	.	.	.
Cc1c(O)ccc(/C=N/Nc2ncccc2[N+](=O)[O-])c1O	-43	27	96*	100*	97*	-6	67*	77*	102*	75*	25
